PfGluPho inh: PfG6PD (Plasmodium falciparum) enzyme inhibition; 0.78% of 350,000 active; inhibition, % at 20 µM; PfGluPho enzyme, NADPH resazurin-diaphorase fluorescence;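 active = inhibition reaching at least a set limit at 20 µM in the primary screen, cut at about 59% in these data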;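 note: 0% = DMSO wells with substrate and 100% = DMSO wells lacking glucose-6-phosphate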
DTT redox prof: compounds producing H2O2 with reducing agent – biochemical, NIH compound library profiling, artefact control for MLSCN library redox annotation, primary screen. DTT-dependent redox cycling H2O2, phenol red/HRP absorbance; 100% = 100 µM peroxide control, 0% = buffer. activation, % at 10 µM. 0.03% of 200,000 active. AID 878;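 active = activation of at least 50% relative to the plate's high and low controls in the primary single-dose screen; inactive = activation below 50%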;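 note: compound incubated with DTT at 0.8 mM final as the reducing agent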
Diaph act CS: counter-screen for diaphorase-based assays: diaphorase activators and chemical reducers. Diaphorase/resazurin coupled assay, resorufin fluorescence, 16 min; active compounds read high; 1 = vehicle wells, 0 = NADH-free wells. activation factor at 20 µM. 0.005% of 190,000 active. AID 1229;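 active = diaphorase activity raised at least twofold by the compound at 20 µM; inactive = activation factor below 2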
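System – purified diaphorase enzyme from Clostridium kluyveri · Input – enzyme 0.07 U/mL final · Also added – final NADH 0.114 mM, resazurin 0.1 mM · Measured by – fluorescence of resorufin, 544 nm excitation, 590 nm emission · Timing – 16 min enzyme reaction, ambient temperature · Measure – resorufin increase flagging diaphorase activators or reducers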
Lmaj promast: Leishmania major promastigote growth inhibition | Leishmania major promastigotes, resazurin fluorescence viability | inhibition, % at 10 µM | 9% of 200,000 active | AID 1063;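 note: promastigotes grown with compound for 44 hours at 28 °C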
Diaphorase inh: counter-screen for diaphorase-based assays: diaphorase inhibitors and chemical oxidizers; 0.69% of 190,000 active; inhibition, % at 20 µM; diaphorase resazurin-to-resorufin fluorescence, NADH, 16 min; bacterial (C. kluyveri) enzyme, not human;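 active = primary screen inhibition at 20 µM above a set limit, cut at about 50% in these data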;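 note: plate controls were DMSO with full reaction for no effect and wells lacking NADH for full effect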
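controls = No-NADH positive control and DMSO neutral control | system = Clostridium kluyveri diaphorase enzyme | timing = reaction incubation of 16 min at room temperature | signal = resorufin fluorescence 544/590 nm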
G6PDH counter: inhibits Leuconostoc G6PDH, flagging false hits in G6PDH-based assays | Purified L. mesenteroides G6PDH, diaphorase/resazurin coupled fluorescence, 45 min | inhibition, % at 5 µM | 0.12% of 200,000 active
PfGluPho conf: confirmation of Plasmodium falciparum G6PD inhibitors; shares compounds with PfGluPho inh; AID 504753; 34% of 2,400 active; inhibition, % at 20 µM; recombinant PfGluPho, NADPH-diaphorase-resazurin fluorescence;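 active = inhibition of at least 50% at 20 µM in any single replicate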;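 note: 0% = DMSO with substrate and 100% = DMSO lacking glucose-6-phosphate substrate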
Diaph ctr 10uM: counter-screen for P. falciparum G6PD inhibitors: diaphorase inhibitors, oxidizers. shares compounds with PfGluPho inh. 39% of 820 active. diaphorase-coupled resazurin reduction, fluorescence, NADPH 10 uM. inhibition, % at 20 µM. AID 504862;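 active = average inhibition reaching 50% or more with the compound at 20 µM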;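 note: resorufin red fluorescence formed as diaphorase reduces resazurin using NADPH; 0% = DMSO with enzyme and 100% = DMSO without enzyme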
Diaphorase 30uM: diaphorase inhibition or oxidation at 30 uM NADPH. shares compounds with PfGluPho inh. Diaphorase/resazurin coupled assay, resorufin fluorescence. inhibition, % at 20 µM. 29% of 820 active. AID 504863;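 active = inhibition averaging 50% or more, tested at 20 µM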;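 note: 0% = DMSO with enzyme and 100% = DMSO wells lacking diaphorase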
Numbers without * were called inactive; x = not tested or not shown; ! = not active in a repeat. This excerpt belongs to a sample that is enriched for hits. Cut-off read from the data, not from the text of the source, unless noted: active = inhibition above about 50%; inactive = the rest.

SMILES	PfGluPho inh	DTT redox prof	Diaph act CS	Lmaj promast	Diaphorase inh	G6PDH counter	PfGluPho conf	others
CN(CCO)c1cc(Sc2nc3ccccc3s2)c2nonc2c1[N+](=O)[O-]	88*	1	1	8	2	5	70*	Diaph ctr 10uM=4;Diaphorase 30uM=-12
CC(C)N1CC(O)=C(c2nc3ccccc3[nH]2)C1=N	-24	-4	1	8	4	11	x
O=C(CCNC(=O)c1ccccc1Cl)NN=Cc1ccccc1[N+](=O)[O-]	20	x	x	x	x	x	x
CC1CCCC(N2CCN(C(=O)c3ccc([N+](=O)[O-])cc3)CC2)C1 (stereo not given)	3	x	x	x	x	x	x
CC(C)CNC(=O)c1ccc(COc2ccc(Cl)cc2Cl)o1	-22	3	0.8	18	19	0	x
Cc1ccc(NS(=O)(=O)c2cccc3cccnc23)c(Cl)c1	19	x	x	x	x	x	x
CC(C)Sc1ncc(S(=O)(=O)c2ccccc2)c(=O)[nH]1	5	-1	1.1	-2	-5	2	x
C[c-]1[c-](C)[c-](C)[c-](C)[c-]1C.[Fe].c1cc2nccc(N3CCCC3)[c-]2c1 (stereo not given)	85*	x	x	x	x	x	66*!	Diaph ctr 10uM=15;Diaphorase 30uM=11
CCn1c(N)c(C(=O)NCCCOC)sc1=S	65*	1	0.9	-8	10	18	13
COc1cccc(CC2CC(=O)N(c3ccc4c(C)cc(=O)oc4c3)C2=O)c1 (stereo not given)	-9	-1	0.9	-8	10	12	x
O=c1c2ccccc2sn1-c1ccc(S(=O)(=O)N2CCCCC2)cc1	111*	3	x	4	x	x	83*	Diaph ctr 10uM=5;Diaphorase 30uM=-13
CCCCn1c(SCC(=O)N(C)C2CCS(=O)(=O)C2)nc2cc(S(N)(=O)=O)ccc21 (stereo not given)	-4	x	x	x	x	x	x
CCOc1ccc(S(=O)(=O)NCc2ccccc2Cl)cc1C(N)=O	75*	1	1.2	42	-22	9	32
O=C(CCCOc1ccc(Cl)cc1Cl)N/N=C/c1ccc(Cl)cc1	62*	1	0.9	-3	5	-5	21
COc1cccc(NC(=O)C(OC(=O)c2ccccc2NS(=O)(=O)c2cccs2)c2ccccc2)c1 (stereo not given)	75*	0	0.9	11	12	-10	32
COc1ccccc1/C=N/NC(=O)c1nnn(-c2nonc2N)c1-c1cccs1	93*	x	x	x	x	x	55*	Diaph ctr 10uM=85*;Diaphorase 30uM=67*
NC(=O)C1CCN(c2ncc(C(F)(F)F)cc2Cl)CC1	-19	-2	1	-5	-1	3	x
CCCN(CCC)CCNC(=S)Nc1ccc2nc3n(c(=O)c2c1)CCCCC3	-4	0	0.9	11	13	2	x
Nc1ccc(Cc2ccc(N)c(O)c2)cc1O	72*	1	0.9	99*	14	27	46
CO/N=C\CC(=O)Nc1ccc(Oc2ccccc2)cc1	5	0	0.9	5	6	3	x
O=C(c1cc2ccccc2oc1=O)N(Cc1ccccc1F)C1CCS(=O)(=O)C1 (stereo not given)	28	x	x	x	x	x	x
Cc1ccc(NC(=O)CN2C(=O)S/C(=C/c3ccncc3)C2=O)cc1	2	x	x	x	x	x	x
C/C(=N\Nc1ccc(C)c(Cl)c1)c1cccnc1	96*	x	x	x	x	x	37
Cc1cc(NC(=O)CN2CCN(c3ccc(O)cc3)CC2)no1	68*	-4	0.7	-2	31	11	36
O=C(CN1CCN(c2ccc(O)cc2)CC1)NCC(=O)Nc1ccc(F)c(F)c1F	67*	x	x	x	x	x	33
Oc1c(N=Nc2ccccc2)sc2ccccc12	60*	x	x	x	x	x	13
Cc1cc(C(=O)CSc2nnc(-c3ccco3)o2)c(C)n1-c1ccc2c(c1)OCCO2	75*	1	0.7	1	31	2	36

Screens from PubChem BioAssay.
